Key:
Vero [1] = assay: In vitro antiviral activity against vaccinia(VV) virus was determined in african green monkey kidney (vero,V) expressed as virus rating. Toxic level(>1000 ug/mL); type: functional, Chlorocebus sabaeus
How it was run: (§1)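 Cell monolayers (18 h) infected with 320 TCID50 of virus. Compound was added within 15–30 min at half-log dilutions from 1000 to 1 μg/mL. After 72 h at 37 °C in 5% CO2, CPE was scored 0–4 by microscopy. VR = sum of (virus control − treated) scores, halved at partially toxic levels, divided by 10 × test cups per drug level.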

HEp-2 [2] = assay: In vitro antiviral activity against vaccinia(VV) virus was determined in human laryngeal epithelioma (HEp-2,H)expressed as virus rating. Toxic level(320 ug/mL); type: functional; how it was run: as §1
Vero [3] = assay: In vitro antiviral activity against herpes simplex type 1 (HSV-1) virus was determined in african green monkey kidney (vero,V) expressed as virus rating. Toxic level(>1000 ug/mL); type: functional, Chlorocebus sabaeus; how it was run: as §1
HEp-2 [4] = assay: In vitro antiviral activity against parainfluenza type 3 (para 3) virus was determined in human laryngeal epithelioma (HEp-2,H)expressed as virus rating. Toxic level(320 ug/mL); type: functional; how it was run: as §1
HEp-2 [5] = assay: In vitro antiviral activity against herpes simplex type 1 (HSV-1) virus was determined in human laryngeal epithelioma (HEp-2,H)expressed as virus rating. Toxic level(320 ug/mL); type: functional; how it was run: as §1
Vero [6] = assay: In vitro antiviral activity against parainfluenza type 3(para 3) virus was determined in african green monkey kidney (vero,V) expressed as virus rating. Toxic level(>1000 ug/mL); type: functional, Chlorocebus sabaeus; how it was run: as §1
Vero [7] = assay: Percentage plaque reduction was determined against venezuelan equine encephalitis (VEE) virus in african green monkey kidney (vero,V) at a conc of 250-500 ug/mL. Toxic level(32 ug/mL); type: functional, Chlorocebus sabaeus
Vero [8] = assay: Percentage plaque reduction was determined against rift valley fever(RVF) virus in african green monkey kidney (vero,V) at a conc of 25-100 ug/mL. Toxic level(32 ug/mL); 61-90; type: functional, Chlorocebus sabaeus
Vero [9] = assay: Percentage plaque reduction was determined against Sandfly fever (SF) virus in african green monkey kidney (vero,V) at a conc of 250-500 ug/mL; 10-30; type: functional, Chlorocebus sabaeus
Vero [10] = assay: In vitro antiviral activity against herpes simplex type 1 (HSV-1) virus was determined in african green monkey kidney (vero,V) expressed as virus rating. Toxic level(32 ug/mL); type: functional, Chlorocebus sabaeus; how it was run: as §1
Vero [11] = assay: Percentage plaque reduction was determined against venezuelan equine encephalitis (VEE) virus in african green monkey kidney (vero,V) at a conc of 25-100 ug/mL. Toxic level(32 ug/mL); type: functional, Chlorocebus sabaeus
Vero [12] = assay: In vitro antiviral activity against parainfluenza type 3(para 3) virus was determined in african green monkey kidney (vero,V) expressed as virus rating. Toxic level(32 ug/mL); type: functional, Chlorocebus sabaeus; how it was run: as §1
Vero [13] = assay: Percentage plaque reduction was determined against venezuelan equine encephalitis (VEE) virus in african green monkey kidney (vero,V) at a conc of <25 ug/mL. Toxic level(32 ug/mL); type: functional, Chlorocebus sabaeus
Vero [14] = assay: Percentage plaque reduction was determined against venezuelan equine encephalitis (VEE) virus in african green monkey kidney (vero,V) at a conc of 100-250 ug/mL. Toxic level(32 ug/mL); type: functional, Chlorocebus sabaeus
Vero [15] = assay: Percentage plaque reduction was determined against yellow fever(YF) virus in african green monkey kidney (vero,V).Toxic level(32 ug/mL); 61-90; type: functional, Chlorocebus sabaeus
Vero [16] = assay: Percentage plaque reduction was determined against pichinde(PICH) virus in african green monkey kidney (vero,V).Toxic level(32 ug/mL); 61-90; type: functional, Chlorocebus sabaeus
How it was run: (§2)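 Infected Vero 24-well monolayers: virus adsorbed 1 h at 37 °C, then overlaid with agar holding dilutions of compound and incubated again at 37 °C with CO₂. Plaques were stained with crystal violet and counted. Inhibition was scored as % plaque reduction bands (10-30%, 31-60%, 61-90%), each tied to a drug concentration range.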

Vero [17] = assay: Percentage plaque reduction was determined against rift valley fever(RVF) virus in african green monkey kidney (vero,V) at a conc of 100-250 ug/mL; type: functional, Chlorocebus sabaeus
Vero [18] = assay: In vitro antiviral activity against parainfluenza type 3(para 3) virus was determined in african green monkey kidney (vero,V) expressed as virus rating.; type: functional, Chlorocebus sabaeus; how it was run: as §1
Vero [19] = assay: Percentage plaque reduction was determined against Sandfly fever (SF) virus in african green monkey kidney (vero,V) at a conc of <25 ug/mL; type: functional, Chlorocebus sabaeus
Vero [20] = assay: Percentage plaque reduction was determined against Sandfly fever (SF) virus in african green monkey kidney (vero,V) at a conc of 100-250 ug/mL; type: functional, Chlorocebus sabaeus
Vero [21] = assay: In vitro antiviral activity against vaccinia(VV) virus was determined in african green monkey kidney (vero,V) expressed as virus rating.; type: functional, Chlorocebus sabaeus; how it was run: as §1
Vero [22] = assay: Percentage plaque reduction was determined against venezuelan equine encephalitis (VEE) virus in african green monkey kidney (vero,V) at a conc of 100-250 ug/mL; type: functional, Chlorocebus sabaeus
Vero [23] = assay: Percentage plaque reduction was determined against venezuelan equine encephalitis (VEE) virus in african green monkey kidney (vero,V) at a conc of 250-500 ug/mL; type: functional, Chlorocebus sabaeus
Vero [24] = assay: Percentage plaque reduction was determined against rift valley fever(RVF) virus in african green monkey kidney (vero,V) at a conc of 250-500 ug/mL; type: functional, Chlorocebus sabaeus
Vero [25] = assay: Percentage plaque reduction was determined against Sandfly fever (SF) virus in african green monkey kidney (vero,V) at a conc of 25-100 ug/mL; type: functional, Chlorocebus sabaeus
Vero [26] = assay: Percentage plaque reduction was determined against rift valley fever(RVF) virus in african green monkey kidney (vero,V) at a conc of 25-100 ug/mL; type: functional, Chlorocebus sabaeus
Vero [27] = assay: Percentage plaque reduction was determined against venezuelan equine encephalitis (VEE) virus in african green monkey kidney (vero,V) at a conc of 25-100 ug/mL; type: functional, Chlorocebus sabaeus
Vero [28] = assay: Percentage plaque reduction was determined against rift valley fever(RVF) virus in african green monkey kidney (vero,V) at a conc of <25 ug/mL; type: functional, Chlorocebus sabaeus
Vero [29] = assay: In vitro antiviral activity against herpes simplex type 1 (HSV-1) virus was determined in african green monkey kidney (vero,V) expressed as virus rating.; type: functional, Chlorocebus sabaeus; how it was run: as §1
Vero [30] = assay: Percentage plaque reduction was determined against yellow fever(YF) virus in african green monkey kidney (vero,V); 61-90; type: functional, Chlorocebus sabaeus
Vero [31] = assay: Percentage plaque reduction was determined against pichinde(PICH) virus in african green monkey kidney (vero,V); type: functional, Chlorocebus sabaeus; how it was run: as §2
Vero [32] = assay: Percentage plaque reduction was determined against Sandfly fever (SF) virus in african green monkey kidney (vero,V) at a conc of 250-500 ug/mL; type: functional, Chlorocebus sabaeus
Vero [33] = assay: Percentage plaque reduction was determined against venezuelan equine encephalitis (VEE) virus in african green monkey kidney (vero,V) at a conc of <25 ug/mL; type: functional, Chlorocebus sabaeus
Vero [34] = assay: In vitro antiviral activity against parainfluenza type 3(para 3) virus was determined in african green monkey kidney (vero,V) expressed as virus rating. Toxic level(320 ug/mL); type: functional, Chlorocebus sabaeus; how it was run: as §1
Vero [35] = assay: Percentage plaque reduction was determined against pichinde(PICH) virus in african green monkey kidney (vero,V).; type: functional, Chlorocebus sabaeus; how it was run: as §2
Vero [36] = assay: Percentage plaque reduction was determined against Sandfly fever (SF) virus in african green monkey kidney (vero,V) at a conc of 25-100 ug/mL. Toxic level(320 ug/mL); type: functional, Chlorocebus sabaeus
Vero [37] = assay: Percentage plaque reduction was determined against venezuelan equine encephalitis (VEE) virus in african green monkey kidney (vero,V) at a conc of 250-500 ug/mL. Toxic level(320 ug/mL); type: functional, Chlorocebus sabaeus
Vero [38] = assay: In vitro antiviral activity against herpes simplex type 1 (HSV-1) virus was determined in african green monkey kidney (vero,V) expressed as virus rating. Toxic level(320 ug/mL); type: functional, Chlorocebus sabaeus; how it was run: as §1
Vero [39] = assay: Percentage plaque reduction was determined against rift valley fever(RVF) virus in african green monkey kidney (vero,V) at a conc of <25 ug/mL. Toxic level(320 ug/mL); type: functional, Chlorocebus sabaeus
Vero [40] = assay: Percentage plaque reduction was determined against pichinde(PICH) virus in african green monkey kidney (vero,V).Toxic level(320 ug/mL); type: functional, Chlorocebus sabaeus; how it was run: as §2

## NC(=O)c1ncnc2c1cnn2C1O[C@H](CO)[C@@H](O)[C@H]1O (stereo not given in full)
Vero [1]
  Virus rating: 0
HEp-2 [2]
  Virus rating: 0.2
Vero [3]
  Virus rating: 0
HEp-2 [4]
  Virus rating: 0
HEp-2 [5]
  Virus rating: 0
Vero [6]
  Virus rating: 0

## O=C1N=CN=C2C1C=CN2C1O[C@H](CO)[C@@H](O)[C@H]1O (stereo not given in full)
Vero [7]
  Plaque reduction: 0%
Vero [8]
  Plaque reduction: 61%
Vero [9]
  Plaque reduction: 10%
Vero [10]
  Virus rating: 0
Vero [11]
  Plaque reduction: 0%
Vero [12]
  Virus rating: 0
Vero [13]
  Plaque reduction: 0%
Vero [14]
  Plaque reduction: 0%
Vero [15]
  Plaque reduction: 61%
Vero [16]
  Plaque reduction: 61%

## CSc1ncnc2c([C@@H]3O[C@H](COC(C)=O)[C@@H](OC(C)=O)[C@H]3OC(C)=O)n[nH]c12
Vero [17]
  Plaque reduction: 0%
Vero [18]
  Virus rating: 1
Vero [19]
  Plaque reduction: 0%
Vero [20]
  Plaque reduction: 0%
Vero [21]
  Virus rating: 1.2
Vero [22]
  Plaque reduction: 0%
Vero [23]
  Plaque reduction: 0%
Vero [24]
  Plaque reduction: 0%
Vero [25]
  Plaque reduction: 0%
Vero [26]
  Plaque reduction: 0%
Vero [27]
  Plaque reduction: 0%
Vero [28]
  Plaque reduction: 0%
Vero [29]
  Virus rating: 0.6
Vero [30]
  Plaque reduction: 61%
Vero [31]
  Plaque reduction: 0%
Vero [32]
  Plaque reduction: 0%
Vero [33]
  Plaque reduction: 0%

## OC[C@H]1OC(n2ccc3c(Cl)ncnc32)[C@H](O)[C@@H]1O (stereo not given in full)
Vero [34]
  Virus rating: 0.1
Vero [35]
  Plaque reduction: >90%
Vero [36]
  Plaque reduction: 90%
Vero [37]
  Plaque reduction: 0%
Vero [38]
  Virus rating: 0.2
Vero [39]
  Plaque reduction: >90%
Vero [40]
  Plaque reduction: >90%
